Data set [1] deals with Mycobacterium tuberculosis. Nature of the data set: Antimycobacterial activity against Mycobacterium tuberculosis assessed as reduction in bacterial growth by microdilution method. Type of data set: functional.
The nature of data set [2]: Kinetic solubility of compound in PBS at pH 7.4 incubated for 4 hrs by HPLC-MS/MS analysis. In kind it is physicochemical. Conditions: read-out: Kinetic_solubility.
Data set [3] can be described thus: Metabolic stability in human liver microsomes assessed as half life at 1 uM measured upto 60 mins by HPLC-MS/MS analysis. Type of data set: ADME, Microsome. The gist of the method:
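Half-life of the compound in human liver microsomes, expressed in minutes. Reported as mean ± SD, n = 3.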

Data set [4] can be described thus: Kinetic solubility of compound in water incubated for 4 hrs by HPLC-MS/MS analysis. Type of data set: physicochemical. Particulars: read-out: Kinetic_solubility.
The nature of data set [5]: Metabolic stability in human liver microsomes assessed as intrinsic clearance at 1 uM measured upto 60 mins by HPLC-MS/MS analysis. Type of data set: ADME, Microsome. Conditions: read-out: CLH. The procedure, abridged:
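Intrinsic clearance derived from the microsomal in vitro half-life as (0.693/t1/2) × (mL incubation/mg microsomes) × (45 mg microsomes/g liver) × (20 g liver/kg body weight). Expressed in mL min–1 kg–1.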

Data set [6] can be described thus: Glutathione reactivity of compound assessed as GSH adduct formation incubated for 24 hrs by HPLC-MS analysis. Type of data set: physicochemical. Set-up: concentration or dose not given beside the values. The procedure, abridged:
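Compounds incubated 24 h with GSH in 1:100 molar excess, then analysed by HPLC–MS/MS in full-scan mode. Both the singly charged [M + H]+ and doubly charged [M + 2H]2+ conjugate ions were monitored. Percentage conjugate = (sum of both conjugate ion peak areas)/(parent [M + H]+ peak area).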

In data set [7] the test system is Mycobacterium tuberculosis. Nature of the data set: Antimycobacterial activity against Mycobacterium tuberculosis H37Rv ATCC 27294 assessed as reduction in bacterial growth incubated for […] by alamar blue assay. In kind it is functional.
Data set [8] relates to Vero. Nature of the data set: Cytotoxicity against African green monkey Vero cells. Conditions: chlorocebus sabaeus. In kind it is cell-based.
Data set [9] concerns Mycobacterium tuberculosis. The experiment in a line: Antimycobacterial activity against Mycobacterium tuberculosis assessed as reduction in bacterial growth incubated for 21 days by REMA assay. Type of data set: functional. Conditions: 504 h.

In brackets after ≈: the same amount, converted by molar mass.

Turning to `Cc1ccc(Nc2nc(-c3cc(C(=O)Nc4ccccn4)no3)cs2)cc1`, the MIC in data set [1] turned out to be 0.16 µM (≈ 0.0604 µg/mL). For the same compound, the solubility kinetic at 4 h was 2.4 µM (≈ 0.906 µg/mL) in data set [2] and 2.9 µM (≈ 1.09 µg/mL) in data set [4]. Also, in data set [3], the half-life at 1 µM was found to be 16.1 min. In data set [5], the CLint scaled at 1 µM was 38.8 mL/min/kg. For the same compound, in [6], the Activity is listed as 7.1%.

As to `Cc1ccc(Nc2nc(-c3cc(C(F)(F)F)ccc3F)cs2)cc1`, the solubility kinetic at 4 h in [2] is 7.5 µM (≈ 2.64 µg/mL); in data set [4], 24 µM (≈ 8.46 µg/mL). Also, the half-life at 1 µM in data set [3] is 22.4 min. The MIC in data set [7] was 27.5 µM (≈ 9.69 µg/mL). The CLint scaled at 1 µM in data set [5] is 27.9 mL/min/kg. Further, in [6], the Activity came out at 10.4%.

`CCOC(=O)c1cc(-c2coc(Nc3ccc(C)cc3)n2)on1`: the solubility kinetic at 4 h is 6.8 µM (≈ 2.13 µg/mL) in data set [2] and 9.1 µM (≈ 2.85 µg/mL) in data set [4]. For the same compound, the half-life at 1 µM in [3] amounted to 2.7 min. In addition, the MIC in data set [7] came to 2.3 µM (≈ 0.721 µg/mL). For the same compound, the Activity entry in data set [8] is on record as “Non-Toxic”; in [6] it was 15.8%. For the same compound, the CLint scaled at 1 µM in data set [5] came out at 226 mL/min/kg.

Regarding `COc1ccc(-c2csc(Nc3ccc(C)cc3)n2)cc1`, the figures for the solubility kinetic at 4 h in data set [2] and in data set [4] were 1.2 µM (≈ 0.356 µg/mL) and 20 µM (≈ 5.93 µg/mL), respectively. The half-life at 1 µM in data set [3] stood at 14.5 min. The MIC in data set [7] worked out at 13 µM (≈ 3.85 µg/mL). In data set [5], the CLint scaled at 1 µM is 42.9 mL/min/kg. Also, the Activity in data set [6] is reported as 13.9%.

Turning to `Cc1ccc(Nc2nc(-c3cc(C(F)(F)F)ccc3F)co2)cc1`, the solubility kinetic at 4 h in data set [2] amounted to 5.9 µM (≈ 1.98 µg/mL); in data set [4], 5.2 µM (≈ 1.75 µg/mL). Further, the half-life at 1 µM in data set [3] was 22.6 min. In data set [7], the MIC was determined as 12.3 µM (≈ 4.14 µg/mL). Moreover, the CLint scaled at 1 µM in data set [5] stood at 27.6 mL/min/kg. The Activity in [6] is given as 14.2%.

Regarding `Cc1ccc(Nc2nc(-c3cc(C(=O)Nc4ccccn4)no3)co2)cc1`, the solubility kinetic at 4 h in data set [2] was found to be 9.3 µM (≈ 3.36 µg/mL); in data set [4], 24 µM (≈ 8.67 µg/mL). Besides, the half-life at 1 µM in data set [3] turned out to be 15 min. The Activity result was “Non-Toxic” in data set [8] and 2.1% in data set [6]. In data set [9], the MIC is 6.9 µM (≈ 2.49 µg/mL). Further, the CLint scaled at 1 µM in data set [5] came to 41.5 mL/min/kg.

As to `COc1ccc(-c2coc(Nc3ccc(C)cc3)n2)cc1`, the solubility kinetic at 4 h in data set [2] was 1.1 µM (≈ 0.308 µg/mL); in data set [4] it was 0.7 µM (≈ 0.196 µg/mL). For the same compound, the half-life at 1 µM in data set [3] came out at 20.9 min. Moreover, the MIC in [7] is more than 100 µM. Also, the CLint scaled at 1 µM in data set [5] is 29.9 mL/min/kg. Further, in data set [6], the Activity was found to be 14.2%.

As to `CCOC(=O)c1cc(-c2csc(Nc3ccc(C)cc3)n2)on1`, in data set [1], the MIC was 1.5 µM (≈ 0.494 µg/mL). In addition, the solubility kinetic at 4 h in data set [2] turned out to be 27.7 µM (≈ 9.12 µg/mL); in [4], 54.9 µM (≈ 18.1 µg/mL). For the same compound, the half-life at 1 µM in [3] amounted to 3.3 min. Further, in data set [5], the CLint scaled at 1 µM stood at 189 mL/min/kg. The Activity in [6] is 3.7%.

These data come from ChEMBL document CHEMBL4619794, “2-Aminooxazole as a Novel Privileged Scaffold in Antitubercular Medicinal Chemistry” (ACS Med Chem Lett, 2020).
